Laboratory results as given in ChEMBL document CHEMBL5126577, “Discovery of honokiol thioethers containing 1,3,4-oxadiazole moieties as potential α-glucosidase and SARS-CoV-2 entry inhibitors” (Bioorg Med Chem, 2022).

Test system: SARS-CoV-2
Experiment: Antiviral activity against pseudovirus SARS-CoV-2 spike protein infected in HEK-293T cells overexpressing ACE2 assessed as inhibition on pseudovirus infection incubated for 52 hrs by luminescence based microplate reader analysis
Type: functional, organism-based
Settings: Severe acute respiratory syndrome coronavirus 2, HEK-293T
Outline: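 HEK-293T-ACE2h cells were pre-incubated with compound in DMEM for 2 h, then inoculated with luciferase-reporter spike pseudovirus plus 2-fold compound for about 2 h at 37 °C. The inoculum was replaced with fresh DMEM and cells were kept 48 h at 37 °C, then lysed. Luciferase luminescence was read, with virus-only cells set as 100%, and IC50 was computed.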

Compound | IC50
C=CCc1cc(CSc2nnc(-c3ccccc3F)o2)c(O)c(-c2ccc(O)c(CC=C)c2)c1 | > 100 µM
C=CCc1cc(-c2cc(CC=C)c3oc(SCc4nnc(-c5cccc(Cl)c5)o4)nc3c2)c2oc(SCc3nnc(-c4cccc(Cl)c4)o3)nc2c1 | > 100 µM
C=CCc1cc(-c2cc(CC=C)c3oc(SCc4nnc(-c5ccccc5F)o4)nc3c2)c2oc(SCc3nnc(-c4ccccc4F)o3)nc2c1 | > 100 µM
C=CCc1cc(-c2cc(CC=C)c3oc(SCc4nnc(-c5ccccc5C)o4)nc3c2)c2oc(SCc3nnc(-c4ccccc4C)o3)nc2c1 | > 100 µM
C=CCc1cc(-c2cc(CC=C)c3oc(SCc4nnc(-c5ccc(C)cc5)o4)nc3c2)c2oc(SCc3nnc(-c4ccc(C)cc4)o3)nc2c1 | > 100 µM
C=CCc1cc(-c2cc(CC=C)c3oc(SCc4nnc(-c5cccc(F)c5)o4)nc3c2)c2oc(SCc3nnc(-c4cccc(F)c4)o3)nc2c1 | > 100 µM
C=CCc1cc(-c2cc(CC=C)c3oc(SCc4nnc(-c5ccc(Cl)cc5)o4)nc3c2)c2oc(SCc3nnc(-c4ccc(Cl)cc4)o3)nc2c1 | > 100 µM
C=CCc1cc(-c2cc(CC=C)c3oc(SCc4nnc(-c5ccc(Br)cc5)o4)nc3c2)c2oc(SCc3nnc(-c4ccc(Br)cc4)o3)nc2c1 | > 100 µM
C=CCc1cc(-c2cc(CC=C)c3oc(SCc4nnc(-c5cccc(OC)c5)o4)nc3c2)c2oc(SCc3nnc(-c4cccc(OC)c4)o3)nc2c1 | > 100 µM
C=CCc1cc(-c2cc(CC=C)c3oc(SCc4nnc(-c5ccccc5)o4)nc3c2)c2oc(SCc3nnc(-c4ccccc4)o3)nc2c1 | > 100 µM
C=CCc1cc(-c2cc(CC=C)c3oc(SCc4nnc(-c5ccc(F)cc5)o4)nc3c2)c2oc(SCc3nnc(-c4ccc(F)cc4)o3)nc2c1 | > 100 µM
C=CCc1cc(CSc2nnc(-c3cccnc3)o2)c(O)c(-c2ccc(O)c(CC=C)c2)c1 | 45.6 µM
C=CCc1cc(-c2cc(CC=C)c3oc(SCc4nnc(-c5cccc(Br)c5)o4)nc3c2)c2oc(SCc3nnc(-c4cccc(Br)c4)o3)nc2c1 | > 100 µM
C=CCc1cc(-c2cc(CC=C)c3oc(SCc4nnc(-c5ccc(OC)cc5)o4)nc3c2)c2oc(SCc3nnc(-c4ccc(OC)cc4)o3)nc2c1 | > 100 µM
C=CCc1cc(-c2cc(CC=C)c3oc(SCc4nnc(-c5ccccc5OC)o4)nc3c2)c2oc(SCc3nnc(-c4ccccc4OC)o3)nc2c1 | > 100 µM
C=CCc1cc(-c2cc(CC=C)c3oc(SCc4nnc(-c5ccccc5Cl)o4)nc3c2)c2oc(SCc3nnc(-c4ccccc4Cl)o3)nc2c1 | 84.4 µM
C=CCc1cc(-c2cc(CC=C)c3oc(SCc4nnc(-c5cccc(C)c5)o4)nc3c2)c2oc(SCc3nnc(-c4cccc(C)c4)o3)nc2c1 | > 100 µM
C=CCc1cc(CSc2nnc(-c3ccccc3Cl)o2)c(O)c(-c2ccc(O)c(CC=C)c2)c1 | 85.2 µM
C=CCc1cc(CSc2nnc(-c3ccccc3)o2)c(O)c(-c2ccc(O)c(CC=C)c2)c1 | 17 µM
C=CCc1cc(CSc2nnc(-c3ccccc3C)o2)c(O)c(-c2ccc(O)c(CC=C)c2)c1 | > 100 µM
C=CCc1cc(-c2cc(CC=C)c3oc(SCc4nnc(-c5ccccc5Br)o4)nc3c2)c2oc(SCc3nnc(-c4ccccc4Br)o3)nc2c1 | > 100 µM
C=CCc1ccc(O)c(-c2ccc(O)c(CC=C)c2)c1 [HONOKIOL] | > 50 µM
